Reference: ChEMBL document CHEMBL4359913, “Identification and characterization of benzo[d]oxazol-2(3H)-one derivatives as the first potent and selective small-molecule inhibitors of chromodomain protein CDYL” (Eur J Med Chem, 2019)
pIC50, pKd: −log10 of the molar value. Active and inactive are the calls of the source. The rule behind the calls is not given here. Where a SMILES comes first, the peptide text is derived from it. [ ]: non-standard residue; d: D form. The star is where a group is joined. Benzoyl(4-tBu) = CC(C)(C)c1ccc(C(=O)*)cc1; Lys(Et2) = CCN(CC)CCCC[C@H](N)C(=O)O

Assays:
[1] = target: T1, Chromodomain Y-like protein (Homo sapiens, UniProt Q9Y232); experiment: Binding affinity to recombinant human N-terminal GST-tagged CDYL (1 to 60 residues) expressed in Escherichia coli […] by SPR analysis
T1 sequence (Q9Y232 whole entry): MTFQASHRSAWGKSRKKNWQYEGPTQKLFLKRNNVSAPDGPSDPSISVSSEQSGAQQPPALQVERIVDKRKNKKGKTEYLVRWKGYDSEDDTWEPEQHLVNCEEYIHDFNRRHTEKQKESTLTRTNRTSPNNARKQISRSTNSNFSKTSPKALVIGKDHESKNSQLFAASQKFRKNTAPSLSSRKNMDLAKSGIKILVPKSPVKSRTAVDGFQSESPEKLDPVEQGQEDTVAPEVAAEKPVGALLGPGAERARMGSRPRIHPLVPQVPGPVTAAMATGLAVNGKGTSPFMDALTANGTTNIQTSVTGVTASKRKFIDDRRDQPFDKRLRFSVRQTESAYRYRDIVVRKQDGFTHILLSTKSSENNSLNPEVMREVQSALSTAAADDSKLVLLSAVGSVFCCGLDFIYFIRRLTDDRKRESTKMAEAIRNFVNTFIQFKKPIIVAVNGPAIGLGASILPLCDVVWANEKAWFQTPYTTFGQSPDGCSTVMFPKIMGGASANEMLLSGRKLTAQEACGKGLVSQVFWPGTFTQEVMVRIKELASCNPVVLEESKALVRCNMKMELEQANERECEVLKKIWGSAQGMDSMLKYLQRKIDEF
Procedure, shortened: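 GST-tagged chromodomain expressed in E. coli BL21 with 0.2 mM IPTG at 28 °C for 6 h. Purified on GSTrap, tag removed with PreScission protease. Amine-coupled to CM5 chip at pH 4.0–4.5 (5000–10000 RU). Compound run as a 1.5- or 2-fold series from 100 µM in PBSP with 5% DMSO, 25 °C, 30 µL/min, 60 s association and 60 s dissociation.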

[2] = target: T2, Chromobox protein homolog 7 (Homo sapiens, UniProt O95931); experiment: Binding affinity to recombinant human N-terminal GST-tagged CBX7 (1 to 62 residues) expressed in Escherichia coli […] by SPR analysis
T2 sequence (O95931 whole entry): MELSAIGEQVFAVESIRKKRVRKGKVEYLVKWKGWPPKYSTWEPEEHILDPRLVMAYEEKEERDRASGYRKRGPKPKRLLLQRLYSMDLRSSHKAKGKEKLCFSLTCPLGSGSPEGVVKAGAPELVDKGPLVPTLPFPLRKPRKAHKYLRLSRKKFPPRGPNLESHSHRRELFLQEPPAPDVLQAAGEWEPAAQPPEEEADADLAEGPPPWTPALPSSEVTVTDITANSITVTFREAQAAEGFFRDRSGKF
Procedure, shortened: (§1)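 Chromodomain expressed with N-terminal GST tag in E. coli BL21 (IPTG 0.2 mM at OD600 0.6–0.8, 28 C for 6 h), GSTrap purified, tag cleaved by PreScission protease, amine-coupled to CM5 chip at pH 4.0–4.5 (5000–10000 RU). […] Mean ± SD of at least two replicates, each in duplicate.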

[3] = target: T3, Chromodomain Y-like protein (Homo sapiens) (UniProt Q9Y232); experiment: Inhibition of CDYL in human HEK293T cells assessed as increase in MYT1 mRNA expression at 50 to 200 uM incubated for 24 hrs by RT-qPCR analysis; type: cell-based
T3 sequence (whole entry): T1 sequence (Q9Y232 whole entry)
Procedure, shortened: (§2)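 SH-SY5Y or HEK-293T cells grown in DMEM with 10% FBS and treated with compound for 24 h. mRNA quantified by SYBR green RT-qPCR after DNase treatment, 2^-ΔΔCt method with GAPDH as reference, relative to DMSO. Mean ± S.E.M. of triplicate experiments, Student's t-test.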

[4] = target: T3, Chromodomain Y-like protein (Homo sapiens); experiment: Inhibition of CDYL in human HEK293T cells assessed as increase in BDNF mRNA expression at 50 to 200 uM incubated for 24 hrs by RT-qPCR analysis; type: cell-based; procedure, shortened: as §2
[5] = target: T3, Chromodomain Y-like protein (Homo sapiens); experiment: Inhibition of CDYL in human HEK293T cells assessed as increase in VGF mRNA expression at 50 to 200 uM incubated for 24 hrs by RT-qPCR analysis; type: cell-based; procedure, shortened: as §2
[6] = target: T3, Chromodomain Y-like protein (Homo sapiens); experiment: Inhibition of CDYL in human SH-SY5Y cells assessed as BDNF mRNA expression at 50 to 200 uM incubated for 24 hrs by RT-qPCR analysis; type: cell-based; procedure, shortened: as §2
[7] = target: T3, Chromodomain Y-like protein (Homo sapiens); experiment: Inhibition of CDYL in human SH-SY5Y cells assessed as VGF mRNA expression at 50 to 200 uM incubated for 24 hrs by RT-qPCR analysis; type: cell-based; procedure, shortened: as §2
[8] = target: T3, Chromodomain Y-like protein (Homo sapiens); experiment: Inhibition of CDYL in human SH-SY5Y cells assessed as MYT1 mRNA expression at 50 to 200 uM incubated for 24 hrs by RT-qPCR analysis; type: cell-based; procedure, shortened: as §2
[9] = target: T3, Chromodomain Y-like protein (Homo sapiens); experiment: Inhibition of CDYL in human SH-SY5Y cells assessed as increase in MYT1 mRNA expression incubated for 24 hrs by RT-qPCR analysis; type: cell-based; procedure, shortened: as §2
[10] = target: T4, Testis-specific chromodomain protein Y 1 (Homo sapiens, UniProt Q9Y6F8); experiment: Binding affinity to recombinant human N-terminal GST-tagged CDY1 (1 to 65 residues) expressed in Escherichia coli […] by SPR analysis; procedure, shortened: as §1
T4 sequence (Q9Y6F8 whole entry): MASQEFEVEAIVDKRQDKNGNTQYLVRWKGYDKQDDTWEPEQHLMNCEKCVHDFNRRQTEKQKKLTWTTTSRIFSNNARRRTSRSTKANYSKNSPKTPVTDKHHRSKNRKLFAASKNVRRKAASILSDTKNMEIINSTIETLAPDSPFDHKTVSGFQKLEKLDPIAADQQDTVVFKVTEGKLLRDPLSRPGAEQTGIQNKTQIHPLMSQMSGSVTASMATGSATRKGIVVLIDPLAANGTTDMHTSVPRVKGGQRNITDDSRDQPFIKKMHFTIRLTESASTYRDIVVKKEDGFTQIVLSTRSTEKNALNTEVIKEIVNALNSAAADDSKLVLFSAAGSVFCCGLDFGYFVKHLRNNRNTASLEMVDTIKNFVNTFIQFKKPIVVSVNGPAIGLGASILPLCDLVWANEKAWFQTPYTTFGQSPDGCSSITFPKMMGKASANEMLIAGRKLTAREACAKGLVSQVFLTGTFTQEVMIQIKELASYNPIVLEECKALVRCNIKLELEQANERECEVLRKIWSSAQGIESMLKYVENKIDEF

[11] = target: T3, Chromodomain Y-like protein (Homo sapiens); experiment: Inhibition of CDYL in human SH-SY5Y cells assessed as increase in BDNF mRNA expression incubated for 24 hrs by RT-qPCR analysis; type: cell-based; procedure, shortened: as §2
[12] = target: T3, Chromodomain Y-like protein (Homo sapiens); experiment: Inhibition of CDYL in human SH-SY5Y cells assessed as increase in VGF mRNA expression incubated for 24 hrs by RT-qPCR analysis; type: cell-based; procedure, shortened: as §2
[13] = target: T3, Chromodomain Y-like protein (Homo sapiens); experiment: Inhibition of CDYL in human SH-SY5Y cells assessed as increase in MYT1 mRNA expression at 100 uM incubated for 24 hrs by RT-qPCR analysis; type: cell-based
Procedure, shortened: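 SH-SY5Y cells exposed to 100 µM compound for 24 h. MYT1 mRNA measured by RT-qPCR: DNase treatment, SYBR green, 2^-ΔΔCt with GAPDH as internal control. Mean ± S.E.M. of triplicate experiments.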

[14] = target: T3, Chromodomain Y-like protein (Homo sapiens); experiment: Effect on CDYL-mediated MYT1 mRNA expression in human SH-SY5Y cells up to 200 uM incubated for 24 hrs by RT-qPCR analysis; type: cell-based
[15] = target: T3, Chromodomain Y-like protein (Homo sapiens); experiment: Effect on CDYL-mediated MYT1 mRNA expression in human HEK293T cells up to 200 uM incubated for 24 hrs by RT-qPCR analysis; type: cell-based
SH-SY5Y = experiment: Cytotoxicity against human SH-SY5Y cells assessed as reduction in cell viability incubated for 24 hrs by CCK8 assay
HEK-293T = experiment: Cytotoxicity against human HEK293T cells assessed as reduction in cell viability incubated for 24 hrs by CCK8 assay

SMILES	pKd [1]	pKd [2]	Activity [3]	Activity [4]	Activity [5]	Activity [9]	pKd [10]	also measured
COc1ccc2oc(=O)n(CC(=O)N3CCC(N4CCCC4)CC3)c2c1	4.90	5.09	inactive	inactive	inactive	–	–	Activity [6]: inactive; Activity [7]: inactive; Activity [8]: inactive
O=C(Cn1c(=O)oc2ccccc21)c1ccc2ccccc2c1	5.59	4.85	Active	Active	Active	Dose-dependent effect	4.38	Activity [11]: Dose-dependent effect; Activity [12]: Dose-dependent effect
CCc1ccc(C(=O)CC2(O)C(=O)Nc3ccc(Cl)cc32)cc1 (centres undefined)	4.25	4.92	–	–	–	–	4.47	Activity [13]: Active
CCN(CC)CCCC[C@H](NC(=O)[C@H](CC(C)C)NC(=O)[C@H](C)NC(=O)[C@H](Cc1ccccc1)NC(=O)c1ccc(C(C)(C)C)cc1)C(=O)N[C@@H](CO)C(=O)OC ({Benzoyl(4-tBu)}-FAL[Lys(Et2)]S-OMe)	5.25	–	–	–	–	–	–	Activity [14]: inactive; Activity [15]: inactive
COc1cccc(C(=O)CC2(O)C(=O)Nc3ccc(Cl)cc32)c1 (racemic)	5.31	4.07	–	–	–	Dose-dependent effect	–	pIC50 (SH-SY5Y): 4.17; pIC50 (HEK-293T): 4.25
